# Activity calls are given as the source filed them. No cut-off for these calls is given here.
# Assays:
# [1] = Metabolic stability in Sprague-Dawley rat liver microsomes assessed as compound remaining at 60 mins in presence of NADPH regenerating system by HPLC method; format: ADME; details: read-out: Stability
# Summary of the method: (§1)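 Test compound incubated with rat liver microsomes at 37 ℃ in buffer containing an NADPH regenerating system for the stated time. Remaining parent compound was quantified by HPLC.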
# A549 [2] = test: Induction of apoptosis in human A549 cells assessed as late apoptotic cells at 10 nM after 24 hrs by annexin V-FITC/propidium iodide staining-based flow cytometric method (reference value: 0.01%); format: functional
# A549 [3] = test: Induction of apoptosis in human A549 cells assessed as necrotic cells at 10 nM after 48 hrs by annexin V-FITC/propidium iodide staining-based flow cytometric method (reference value: 0.01%); format: functional
# [4] = Cytotoxicity against HLF assessed as growth inhibition after 48 hrs by MTT assay; details: Homo sapiens
# Summary of the method: (§2)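 Non-tumorigenic cells given 48 h compound exposure, and viability read by MTT. IC50 is mean ± SE from dose-response curves of at least three independent experiments. HUVECs were kept quiescent in endothelial cell medium with 0.5% fetal calf serum and no growth factor.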
# A549 [5] = test: Disruption of mitochondrial membrane potential in human A549 cells assessed as green fluorescence intensity at 1 nM after 24 hrs by JC1 staining-based flow cytometric method (reference value: 0.02%); format: functional
# A549 [6] = test: Induction of apoptosis in human A549 cells assessed as viable cells at 10 nM after 24 hrs by annexin V-FITC/propidium iodide staining-based flow cytometric method (reference value: 98.9%); format: functional; details: A549, 24 h, read-out: Activity
# Summary of the method: (§3)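 A549 cells exposed 24 h or 48 h at indicated concentrations, then trypsinized, harvested and stained with Annexin V-FITC and PI; flow cytometry quadrants scored as necrotic (upper left), late apoptotic (upper right), live (bottom left) and early apoptotic (bottom right). Five independent experiments, representative shown.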
# A549 [7] = test: Induction of apoptosis in human A549 cells assessed as viable cells at 10 nM after 48 hrs by annexin V-FITC/propidium iodide staining-based flow cytometric method (reference value: 98.1%); format: functional; details: A549, 48 h, read-out: Activity; summary of the method: as §3
# [8] = Metabolic stability in Sprague-Dawley rat liver microsomes assessed as compound remaining at 90 mins in presence of NADPH regenerating system by HPLC method; format: ADME; details: read-out: Stability; summary of the method: as §1
# Tubulin = Tubulin (Sus scrofa, UniProt P02554+P02550); test: Inhibition of porcine brain tubulin polymerization measured every 60 secs for 60 mins by DAPI staining-based fluorescence assay
# A549 [9] = test: Induction of apoptosis in human A549 cells assessed as early apoptotic cells at 1 nM after 48 hrs by annexin V-FITC/propidium iodide staining-based flow cytometric method (reference value: 1.95%); format: functional
# [10] = Cytotoxicity against human MCF7/DX cells assessed as growth inhibition after 48 hrs by MTT assay; format: functional, cell-based
# Summary of the method: (§4)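 Drug-resistant lines were tested by a 48 h MTT viability assay. IC50 was derived from dose-response curves and reported as mean ± SE of at least three independent experiments.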
# A549 [11] = test: Induction of apoptosis in human A549 cells assessed as early apoptotic cells at 3 nM after 48 hrs by annexin V-FITC/propidium iodide staining-based flow cytometric method (reference value: 1.95%); format: functional
# [12] = Cytotoxicity against human A2780/TAX cells assessed as growth inhibition after 48 hrs by MTT assay; format: functional, cell-based; summary of the method: as §4
# A2780 = test: Resistance index, ratio of IC50 for human A2780/TAX cells to IC50 for human A2780 cells; format: functional
# [13] = Selectivity ratio of IC50 for HLF to IC50 for human A549 cells; format: ADME, cell-based; details: HLF versus A549 cells, read-out: Ratio IC50
# Summary of the method: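 Selectivity ratio = IC50 in normal cells / IC50 in A549; IC50 values mean ± SE from dose-response curves of at least three independent experiments. HUVECs kept quiescent in endothelial cell medium with 0.5% fetal calf serum, no growth factor.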
# [14] = Metabolic stability in Sprague-Dawley rat liver microsomes assessed as compound remaining at 30 mins in presence of NADPH regenerating system by HPLC method; format: ADME; details: read-out: Stability; summary of the method: as §1
# A549 [15] = test: Disruption of microtubule network in human A549 cells assessed as multipolarization of spindle at 10 nM after 24 hrs by Hoechst 33342 staining-based laser scanning confocal microscopic analysis; format: cell-based
# Summary of the method: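 A549 cells plated in confocal dishes and incubated with compound for 24 h. Cells were then fixed and stained, and microtubule and spindle organization was imaged by laser confocal microscopy. Experiments done five times; representative results shown.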
# A549 [16] = test: Induction of apoptosis in human A549 cells assessed as late apoptotic cells at 10 nM after 48 hrs by annexin V-FITC/propidium iodide staining-based flow cytometric method (reference value: 0.01%); format: functional
# A549 [17] = test: Induction of apoptosis in human A549 cells assessed as necrotic cells at 1 nM after 24 hrs by annexin V-FITC/propidium iodide staining-based flow cytometric method (reference value: 0.03%); format: functional
# A549 [18] = test: Disruption of mitochondrial membrane potential in human A549 cells at 1 to 10 nM after 24 hrs by JC1/Hoechst 33342 staining-based laser scanning confocal microscopy; format: functional, cell-based
# Summary of the method: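 After 24 h compound treatment, A549 cells were incubated with JC-1 for 30 min and visualized by laser scanning confocal microscopy.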
# [19] = Metabolic stability in Sprague-Dawley rat liver microsomes assessed as compound remaining at 120 mins in presence of NADPH regenerating system by HPLC method; format: ADME; details: read-out: Stability
# Summary of the method: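 Rat liver microsomes incubated with compound at 37 ℃ for indicated times in buffer containing NADPH regenerating system; residual parent determined by HPLC.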
# A549 [20] = test: Induction of apoptosis in human A549 cells assessed as early apoptotic cells at 1 nM after 24 hrs by annexin V-FITC/propidium iodide staining-based flow cytometric method (reference value: 1.07%); format: functional
# A549 [21] = test: Disruption of mitochondrial membrane potential in human A549 cells assessed as red fluorescence intensity at 3 nM after 24 hrs by JC1 staining-based flow cytometric method (reference value: 99.2%); format: functional
# HUVEC = test: Cytotoxicity against quiescent HUVEC assessed as growth inhibition after 48 hrs in presence of 0.5% fetal calf serum and absence of growth factor by MTT assay; format: cell-based; details: Homo sapiens; summary of the method: as §2
# A549 [22] = test: Disruption of mitochondrial membrane potential in human A549 cells assessed as red fluorescence intensity at 10 nM after 24 hrs by JC1 staining-based flow cytometric method (reference value: 99.2%); format: functional
# A549 [23] = test: Cell cycle arrest in human A549 cells assessed as accumulation at sub-G1 phase at 3 to 10 nM after 24 to 72 hrs by propidium iodide staining-based flow cytometric analysis; format: functional
# Summary of the method: (§5)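 A549 cells exposed to compound for 24, 48 or 72 h, then trypsinized and harvested. DNA stained with propidium iodide and analyzed by flow cytometry. Percentage of cells in each cell-cycle phase was quantified from the DNA histograms, with sub-G1 taken as the hypodiploid peak. Performed at least three times; representative experiments shown.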
# A549 [24] = test: Cell cycle arrest in human A549 cells assessed as decrease in cell level at G1 phase at 1 to 10 nM after 24 to 48 hrs by propidium iodide staining-based flow cytometric analysis; format: functional; summary of the method: as §5
# HeLa = test: Cytotoxicity against human HeLa cells assessed as cell viability after 48 hrs by MTT assay; format: functional, cell-based
# Summary of the method: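 Cancer cell lines treated with compound for 48 h, and viability read by MTT assay. IC50 given as mean ± SD from at least three independent experiments.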
smiles,measurement,setting,value
COc1ccc2c(/C=C(\C)C(=O)c3cc(OC)c(OC)c(OC)c3)c[nH]c2c1,remaining at 1 h,[1],80.5%
same,Activity,A549 [2],12.41%
same,Activity,A549 [3],8.38%
same,IC50,[4],5670 nM
same,Activity,A549 [5],1.78%
same,viability at 0.01 µM,A549 [6],60.4%
same,viability at 0.01 µM,A549 [7],15.6%
same,remaining at 1.5 h,[8],73.7%
same,IC50,Tubulin,2680 nM
same,Activity,A549 [9],18.9%
same,IC50,[10],9 nM
same,Activity,A549 [11],26.8%
same,IC50,[12],124 nM
same,Ratio IC50,A2780,12.4
same,selectivity ratio,[13],1890
same,remaining at 0.5 h,[14],85.6%
same,Activity,A549 [15],Active
same,Activity,A549 [16],70.2%
same,Activity,A549 [17],1.45%
same,Activity,A549 [18],Active
same,remaining at 2 h,[19],66.3%
same,Activity,A549 [20],12.8%
same,Activity,A549 [21],53.9%
same,IC50,HUVEC,163 nM
same,Activity,A549 [22],40.7%
same,Activity,A549 [23],Active
same,Activity,A549 [24],Active
same,IC50,HeLa,7 nM
